DNMT1 inh: DNMT1 (human) enzyme inhibition; P26358; DNMT1 molecular beacon, Hinp1I cleavage, fluorescence; inhibition (reported as % activation of signal), % at 10 µM; 360,000 tested, 0.83% active; in the data active = inhibition above about 50%
SUMO1 PPI mod: SUMO1-SIM interaction modulation; SUMO1 binding to a labelled peptide, TR-FRET, 1 h; 360,000 tested, 0.33% active; inhibition, % at 20 µM; in the data active = inhibition above about 37%
Target sequence (P63165 whole entry, looked up): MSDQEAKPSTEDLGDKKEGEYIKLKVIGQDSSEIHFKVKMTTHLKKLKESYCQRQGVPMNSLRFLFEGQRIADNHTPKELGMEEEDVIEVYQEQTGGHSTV
LMPTP inh: LMPTP (human) inhibition; inhibition, % at 20 µM; recombinant LMPTP-A, OMFP fluorogenic substrate, fluorescence intensity; P24666; 360,000 tested, 0.22% active;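 active = compounds that cut the enzyme signal by at least half of the control window in the single-dose screen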;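 also: plate controls were DMSO wells with enzyme plus substrate for no effect and substrate without enzyme for full effect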
Target sequence (P24666 whole entry, looked up): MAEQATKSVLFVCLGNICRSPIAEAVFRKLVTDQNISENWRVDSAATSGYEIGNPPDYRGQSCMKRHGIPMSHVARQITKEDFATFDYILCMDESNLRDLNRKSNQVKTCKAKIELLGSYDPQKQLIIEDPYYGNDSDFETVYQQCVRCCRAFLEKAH
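Test system: LMPTP-A phosphatase enzyme. Amount: LMPTP-A at 0.625 nM final in the reaction. Reagent: OMFP substrate, 400 µM final. Times: 50 min at room temperature. Signal: endpoint fluorescence intensity from OMFP dephosphorylation. Read-out basis: % inhibition. Benchmarks: no-enzyme and uninhibited controls.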
GRK2 aptamer HTS: human GRK2 inhibition via aptamer displacement; inhibition of aptamer binding, % at 10 µM; 330,000 tested, 0.59% active; AID 488847; P25098; bead flow cytometry, FAM-aptamer displacement from GRK2;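 active = inhibition of aptamer binding above 40%, roughly 3 SD of noise, on plates passing a quality check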;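 also: median bead fluorescence of bound FAM aptamer so fluorescent compounds give negative values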
STEP block: blocks human striatal-enriched tyrosine phosphatase | recombinant STEP, OMFP fluorogenic substrate, fluorescence | inhibition, % at 20 µM | 360,000 tested, 0.25% active | AID 588621;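 active = inhibition at 20 µM, scaled per plate between control wells, above about 37%, limit read from the data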;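 also: 0% = DMSO with enzyme and substrate and 100% = substrate only without enzyme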
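System: isolated STEP enzyme; schedule: 20 min enzyme reaction at room temperature, protected from light; medium: Bis-Tris buffer pH 6.0, 2.5 mM DTT, 0.005% Tween 20; signal: fluorescence, 480/540 nm; dosing: single compound dose of 20 µM, 1% DMSO final; also added: OMFP substrate, 25 µM final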
Scp-1 inhibitor: blocks human Scp-1 phosphatase activity; Q9GZU7; Recombinant Scp1, phosphopeptide, malachite green phosphate absorbance; inhibition, % at 20 µM; 340,000 tested, 0.88% active;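 active = inhibition above about 50% at 20 µM, limit read from the data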;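 also: plate controls were DMSO wells with enzyme for no effect and wells lacking enzyme for full effect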
Target sequence (Q9GZU7 76-261 limits assumed): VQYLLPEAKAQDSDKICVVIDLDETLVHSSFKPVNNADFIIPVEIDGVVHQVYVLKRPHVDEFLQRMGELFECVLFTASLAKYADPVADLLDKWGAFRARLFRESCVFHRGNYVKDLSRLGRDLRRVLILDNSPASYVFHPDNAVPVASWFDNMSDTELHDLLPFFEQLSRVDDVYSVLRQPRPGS
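Test system: SCP-1 catalytic domain; Buffer or medium: Acidic Tris acetate buffer with magnesium and detergent; Also added: Phosphorylated 17-residue peptide substrate; Compound: single 20 µM dose, 1% DMSO; Schedule: enzyme reaction 45 min at room temperature, colour 5 min, stabilisation 30 min; Signal: Phosphate-binding colour reagent, absorbance read at 630 nm.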
Beacon interf DR: counter-screen for DNMT1 inhibitors: spectral interference, dose response; 200 tested, under 10 active; shares compounds with DNMT1 inh; IC50, µM; molecular beacon fluorescence; call rule not given here
DNMT1 confirm: DNMT1 inhibition confirmation, single concentration; shares compounds with DNMT1 inh; DNMT1 molecular beacon HinP1I cleavage, fluorescence; inhibition, % at 10 µM; 2,300 tested, 8% active; AID 602385;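 active = average inhibition of at least 30% in the single-concentration confirmation test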
Beacon interf: counter-screen for DNMT1 inhibitors: spectral interference. shares compounds with DNMT1 inh. DNMT1 molecular beacon spectral interference counterscreen, fluorescence 485/520. activation (fluorescence interference), % at 10 µM. 2,300 tested, 1% active;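 active = activation of at least 30% at 10 µM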;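 also: DNMT1 catalytic domain with a HinP1I cleavage step and a FAM/dabcyl DNA beacon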
* hit, by the source's call; · = not tested or not shown. Hits are enriched below; roughly 2.1% of the tested compounds scored in any of these assays.

SMILES	DNMT1 inh	SUMO1 PPI mod	LMPTP inh	GRK2 aptamer HTS	STEP block	Scp-1 inhibitor	DNMT1 confirm	Beacon interf	others
O=C1N(Cc2cccc(Cl)c2)C[C@@H]2C[C@@H](c3cccn3-c3cccnc3)N3CCC[C@@]123	78*	2	2	0	5	0	2	2
CC(=O)Nc1ccc(S(=O)(=O)N2CCN(C(=O)C3COc4ccccc4O3)CC2)cc1 (stereo not given)	0	-2	0	1	-1	-7	·	·
CC(C)c1ccc(NC(=O)C(c2ccccc2)N2CCN(C=O)CC2)cc1 (stereo not given)	-2	3	0	3	3	-4	·	·
O=C(CNC(=O)/C=C/c1ccco1)N=Nc1c(O)[nH]c2ccccc12	93*	105*	72*	50*	98*	93*	82*	-3	Beacon interf DR=>99
COC(=O)C1CCN(C(=O)CSc2nc3nc(C)cc(C)n3n2)CC1	63*	-6	0	·	-1	-1	1	2
CSc1nc(NCCOCCO)c2sc3nc(-c4ccco4)c4c(c3c2n1)CCC4	87*	23	2	2	2	0	20	19
COc1cc([N+](=O)[O-])ccc1-c1ccc(/C=N\n2cnnc2)o1	4	-4	22	0	31	12	·	·
Cc1cccc(C)c1NC(=O)C(c1cccc2ccccc12)n1c(=O)c(-c2cc3ccccc3[nH]2)nc2ccccc21 (stereo not given)	·	0	2	·	·	·	·	·
CC(C)n1cc(/C=N/Nc2ccc(Cl)c(C(=O)O)c2)c2ccccc21	82*	114*	54*	34	91*	·	14	3
CNc1snc(C)c1C(=O)OC(C)C(=O)Nc1ccc(F)cc1 (stereo not given)	1	1	-1	2	1	-2	·	·
CCCNC(=O)Cn1nc(-c2ccccc2OC)ccc1=O	0	-4	-2	·	0	·	·	·
Cc1cc(=O)oc2cc(OCC(=O)N/N=C/c3ccccc3O)ccc12	61*	28	39	0	26	28	1	-2
Cc1ccc(NC(=O)CCC(=O)NN=Cc2ccc(C)o2)c(C)c1	8	-13	-1	·	-2	·	·	·
O=c1cc(-c2ccco2)oc2c1ccc1ccccc12	65*	10	7	0	2	16	1	0
COc1ccc(Cc2c(-c3ccco3)nc3ccc(Br)cn23)c(C)c1	102*	5	20	·	4	·	13	2
O=C1c2ccccc2-c2c1c1ccccc1c(=O)n2-c1ccccc1	50	-3	0	·	0	-16	2	4
Cc1n[nH]c(=O)nc1N/N=C/c1ccc(O)c([N+](=O)[O-])c1	73*	-19	-10	2	2	7	0	1
COCC(=O)N(C)C[C@H]1N[C@@](C)(C(=O)OC)[C@H]2C(=O)N(C)C(=O)[C@@H]12	86*	5	-1	1	-9	0	0	3
CCCCn1c(SCC(=O)NCc2ccco2)nc2c(sc3ccccc32)c1=O	36	-2	1	1	2	0	·	·
CCN(CC)CCN1CCN(c2cncc(-c3ccc4ccccc4c3)n2)CC1	4	-22	-2	·	-4	·	·	·
C/C=C(\C)C(=O)NCCN1C2=NC[C@@H](Cc3ccccc3)N2C[C@@H]1Cc1ccc(OC)cc1	-3	-27	1	0	6	1	·	·
COc1cccc(C2c3c(-c4cc(Cl)c(C)cc4O)n[nH]c3C(=O)N2Cc2cccnc2)c1 (stereo not given)	98*	2	8	0	1	3	2	4
CCCc1nnc(NS(=O)(=O)c2ccccc2)s1	0	-1	-3	0	0	-7	·	·
Cc1ccc(NC(=O)CCS(=O)(=O)c2ccc3nc(C)sc3c2)c(C)c1	-1	6	1	·	0	·	·	·
O=C(CCN1C(=O)/C(=C/C=C/c2ccccc2)SC1=S)Nc1cccnc1	62*	-8	4	7	0	-6	0	0
SMILES	DNMT1 inh	SUMO1 PPI mod	LMPTP inh	GRK2 aptamer HTS	STEP block	Scp-1 inhibitor	DNMT1 confirm	Beacon interf	others
CCOC(=O)c1nn(-c2ccc(F)cc2)c(=O)cc1OCC(=O)Nc1ccc(OCC)cc1	69*	36	1	0	7	-1	80*	-1	Beacon interf DR=>99
Cc1ccc(NC(=O)c2cc(-c3ccc(C)o3)nc3ccccc23)cc1	-11	-10	0	0	1	10	·	·
N#CCSc1nc2ccccc2c(=O)n1CCCC(=O)NCc1ccco1	7	-2	-1	1	-4	0	·	·
CCOc1ccc(NC(=O)c2cccc(-n3cccc3)c2)cc1S(=O)(=O)N1CCOCC1	102*	57*	22	43*	8	·	81*	-3	Beacon interf DR=>99
COc1cc(/C=C(\C#N)c2nc3ccccc3s2)ccc1OCC(=O)Nc1ccccc1	57*	0	2	0	-4	-9	5	6
C/C(=N\NC(=O)c1cc(O)cc(O)c1)c1ccc(NC(=O)Cc2ccccc2)cc1	85*	78*	69*	52*	98*	87*	51*	-2	Beacon interf DR=>99
CCCc1cc(=O)oc2cc(OCC(=O)Nc3ccccn3)ccc12	1	19	-1	0	0	35	·	·
Cc1cc(C(=O)NCc2ccco2)c2ccccc2n1	-2	-4	0	4	0	-11	·	·
Cc1ccc(C)c(N(Cc2cc3ccc(C)cc3[nH]c2=O)C(=O)c2ccco2)c1	142*	2	0	2	1	-4	3	2
CCN(CC)CC(C)(C)C(=O)/C=C/c1ccc(/C=C/C(=O)C(C)(C)CN(CC)CC)cc1	3	-22	-3	·	-1	-5	·	·
CCCn1c(N)c(NCCN2CCOCC2)c(=O)n(CC(=O)NCc2ccccc2)c1=O	86*	2	0	0	0	-8	9	7
Cc1cc(C)c(C(=O)CSc2nc3ccccc3c(=O)[nH]2)cc1C	0	-4	-2	2	0	0	·	·
CC1(OC(=O)CCc2ccccc2)C(=O)C=C2C=C3CCCN3C=C2C1=O (stereo not given)	77*	2	5	5	7	8	2	0
CC1=NOC(=O)/C1=C\c1ccc(-c2cc(Cl)ccc2Cl)o1	81*	48*	0	0	1	11	4	-8
COc1cc(C=C2CCCC(=Cc3ccc(OCC4CO4)c(OC)c3)C2=O)ccc1OCC1CO1 (stereo not given)	-20	15	1	·	-1	·	·	·
COCCNC(=O)c1ccc(N2CC3CC(C2)c2cccc(=O)n2C3)c(NC(=O)c2ccccc2Cl)c1 (stereo not given)	0	-3	-1	·	-3	·	·	·

Screening results from PubChem BioAssay.
